From ChEMBL document CHEMBL3272055, “2,3-Disubstituted 1,8-naphthyridines as potential diuretic agents. 2. 5,7-Dimethyl derivatives” (J Med Chem, 1977)

Columns and labels:
Rattus norvegicus [1] = experiment: Diuretic activity in saline-loaded Wistar albino rat assessed as increase of saline-load excretion at 2 mg/kg, ip measured for 6 hrs relative to control; format: functional, Urine; conditions: route intraperitoneal
Summary of the method: (§1)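 Saline-loaded rats given compound ip, screened at 15 mg/kg, with actives retested at 2 mg/kg. Diuresis was read as urine volume output over 6 h by a modified Lipschitz method and expressed as % of the saline load excreted, as an increase over controls. A response under 21.8% above control was counted insignificant. Activity was also expressed relative to triamterene.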

Rattus norvegicus [2] = experiment: Natriuretic activity in nonloaded rat assessed as increase in Na+ secretion at 2 mg/kg after 6 hrs relative to control; format: functional
Summary of the method: (§2)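 Nonloaded rats dosed at 2 or 15 mg/kg. Urine was collected cumulatively over 6 h and urine volume, Na+ and K+ (mequiv) measured. Values are means of eight rats, reported as drug versus control, with the Na+/K+ ratio derived from these.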

Rattus norvegicus [3] = experiment: Toxicity in nonloaded rat assessed as kaluretic effect by measuring increase in K+ secretion at 15 mg/kg after 6 hrs relative to control; format: organism-based; set-up: dose 15 mg/kg; conditions: in vivo; summary of the method: as §2
Rattus norvegicus [4] = experiment: Diuretic activity in saline-loaded Wistar albino rat assessed as increase of saline-load excretion at 15 mg/kg, ip measured for 6 hrs relative to triamterene; format: functional, Urine; conditions: route intraperitoneal; summary of the method: as §1
Rattus norvegicus [5] = experiment: Toxicity in nonloaded rat assessed as kaluretic effect by measuring increase in K+ secretion at 2 mg/kg after 6 hrs relative to control; format: organism-based; set-up: dose 2 mg/kg; conditions: in vivo; summary of the method: as §2
Rattus norvegicus [6] = experiment: Ratio of natriuretic activity in nonloaded rat assessed as increase in Na+ secretion at 2 mg/kg to kaliuretic activity in nonloaded rat assessed as increase in K+ secretion at 2 mg/kg; summary of the method: as §2
Rattus norvegicus [7] = experiment: Natriuretic activity in nonloaded rat assessed as increase in Na+ secretion at 15 mg/kg after 6 hrs relative to control; format: functional; summary of the method: as §2
Rattus norvegicus [8] = experiment: Diuretic activity in saline-loaded Wistar albino rat assessed as increase of saline-load excretion at 2 mg/kg, ip measured for 6 hrs relative to triamterene; format: functional, Urine; conditions: route intraperitoneal; summary of the method: as §1
Rattus norvegicus [9] = experiment: Diuretic activity in saline-loaded Wistar albino rat assessed as increase of saline-load excretion at 15 mg/kg, ip measured for 6 hrs relative to control; format: functional, Urine; conditions: route intraperitoneal; summary of the method: as §1
Rattus norvegicus [10] = experiment: Diuretic activity in nonloaded rat assessed as urine volume at 15 mg/kg after 6 hrs relative to control; format: functional; summary of the method: as §2
Rattus norvegicus [11] = experiment: Diuretic activity in nonloaded rat assessed as urine volume at 2 mg/kg after 6 hrs relative to control; format: functional; summary of the method: as §2
Rattus norvegicus [12] = experiment: Ratio of natriuretic activity in nonloaded rat assessed as increase in Na+ secretion at 15 mg/kg to kaliuretic activity in nonloaded rat assessed as increase in K+ secretion at 15 mg/kg; summary of the method: as §2

Compound	Activity (Rattus norvegicus [1]) [%]	Activity (Rattus norvegicus [2]) [milliequivalent]	Activity (Rattus norvegicus [3]) [milliequivalent]	fold change (FC) (Rattus norvegicus [4])	Activity (Rattus norvegicus [5]) [milliequivalent]	Ratio (Rattus norvegicus [6])	Activity (Rattus norvegicus [7]) [milliequivalent]	fold change (FC) (Rattus norvegicus [8])	Activity (Rattus norvegicus [9]) [%]	Activity (Rattus norvegicus [10]) [mL]	Activity (Rattus norvegicus [11]) [mL]	Ratio (Rattus norvegicus [12])
CCCCNC(=O)c1cc2c(C)cc(C)nc2nc1N	43.2	0.471	0.25	2.64	0.217	2.17	0.427	1.25	152.7	4.1	3.7	1.71
CCNC(=O)c1cc2c(C)cc(C)nc2nc1N	<21.8	–	0.301	0.83	–	–	0.495	–	47.7	3.7	–	1.64
CCCNC(=O)c1cc2c(C)cc(C)nc2nc1N	<21.8	–	0.25	0.93	–	–	0.41	–	53.7	3.9	–	1.64
CCCCCNC(=O)c1cc2c(C)cc(C)nc2nc1N	<21.8	–	0.263	0.4	–	–	0.39	–	23.4	2.9	–	1.48
COC(=O)c1cc2c(C)cc(C)nc2nc1N	<21.8	–	0.21	0.82	–	–	0.221	–	47.3	1.6	–	1.05
Cl.NC(=O)c1cc2cccnc2nc1N.O	62.9	–	0.161	1.41	–	–	0.765	3	67.5	5.3	–	4.75
Nc1nc(N)c2nc(-c3ccccc3)c(N)nc2n1 [TRIAMTERENE]	34.5	–	0.136	–	–	–	0.804	–	57.8	4.9	–	5.84
